Source: ChEMBL document CHEMBL1250489, “Schiff bases of indoline-2,3-dione (isatin) derivatives and nalidixic acid carbohydrazide, synthesis, antitubercular activity and pharmacophoric model building” (2010)
In brackets after ≈: the same amount, converted by molar mass. Activity calls are given as the source filed them. The rule behind the calls is not given here.

What was measured:
[1] = tested on: Mycolicibacterium smegmatis; test: Antitubercular activity against Mycobacterium smegmatis ATCC 35797 at 200 ug/ml after 48 hrs by agar dilution method; type: functional, organism-based
In short: (§1)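 Agar dilution MIC method. Compounds were dissolved in DMSO at 1 mg/ml and mixed into molten agar at 200 µg/ml. Active compounds were further diluted through 100, 50, 25, 12.5 and 6.25 down to 0.625 µg/ml. Plates had 3–4 mm agar depth. Inocula were overnight Mueller–Hinton broth cultures diluted 1:100 and radially streaked, then incubated 35 °C for 48 h. Isoniazid was the reference; drug-free and DMSO controls were included.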

[2] = tested on: Mycolicibacterium smegmatis; test: Antitubercular activity against Mycobacterium smegmatis ATCC 35797 after 48 hrs by agar dilution method; type: functional; details: ATCC 35797, 48 h
In short: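 MIC by agar dilution, NCCLS-like protocol. A 1 mg/ml DMSO stock is diluted in 10% molten agar to 200 µg/ml, then 100, 50, 25, 12.5, 6.25 down to 0.625 µg/ml. Plates are 3–4 mm deep. Overnight Mueller–Hinton cultures are diluted 1:100 and streaked radially. Incubation is 35 °C for 48 h. The control is DMSO in medium.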

[3] = tested on: Mycobacterium intracellulare; test: Antitubercular activity against Mycobacterium intracellular ATCC 35743 at 200 ug/ml after 48 hrs by agar dilution method; type: functional, organism-based
In short: (§2)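 Agar dilution screen. Compounds are dissolved in DMSO at 1 mg/ml stock and mixed into 10% molten agar to 200 µg/ml. Plates are poured 3–4 mm deep. Overnight Mueller–Hinton broth cultures are diluted 1:100 and streaked radially. Plates are incubated at 35 °C for 48 h. Controls are strain with DMSO and medium only.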

[4] = tested on: Mycobacterium xenopi; test: Antitubercular activity against Mycobacterium xenopi ATCC 14470 at 200 ug/ml after 48 hrs by agar dilution method; type: functional, organism-based; in short: as §2
[5] = tested on: Mycobacteroides chelonae; test: Antitubercular activity against Mycobacterium chelonae ATCC 35751 at 200 ug/ml after 48 hrs by agar dilution method; type: functional, organism-based; in short: as §2
[6] = tested on: Mycobacterium intracellulare; test: Antitubercular activity against Mycobacterium intracellular ATCC 35743 after 48 hrs by agar dilution method; type: functional; details: ATCC 35743, 48 h; in short: as §1
[7] = tested on: Mycobacteroides chelonae; test: Antitubercular activity against Mycobacterium chelonae ATCC 35751 after 48 hrs by agar dilution method; type: functional; details: ATCC 35751, 48 h; in short: as §1
[8] = tested on: Mycobacterium xenopi; test: Antitubercular activity against Mycobacterium xenopi ATCC 14470 after 48 hrs by agar dilution method; type: functional; details: ATCC 14470, 48 h; in short: as §1
[9] = tested on: Mycobacteroides chelonae; test: Ratio of compound MIC to isoniazid MIC for Mycobacterium chelonae ATCC 35751; type: functional
[10] = tested on: Mycobacterium xenopi; test: Ratio of compound MIC to isoniazid MIC for Mycobacterium xenopi ATCC 14470; type: functional
[11] = tested on: Mycobacterium intracellulare; test: Ratio of compound MIC to isoniazid MIC for Mycobacterium intracellular ATCC 35743; type: functional
[12] = tested on: Mycolicibacterium smegmatis; test: Ratio of compound MIC to isoniazid MIC for Mycobacterium smegmatis ATCC 35797; type: functional

Row | SMILES | MIC [1] | MIC [2] [µg/mL] | MIC [6] [µg/mL] | MIC [8] [µg/mL] | also measured
1 | CCn1cc(C(=O)N/N=C2\C(=O)N(CN3CCN(C)CC3)c3ccccc32)c(=O)c2ccc(C)nc21 | inactive | – | – | – | –
2 | C=CCN1C(=O)/C(=N\NC(=O)c2cn(CC)c3nc(C)ccc3c2=O)c2ccccc21 | inactive | – | – | – | –
3 | CCn1cc(C(=O)N/N=C2\C(=O)Nc3ccc(Br)cc32)c(=O)c2ccc(C)nc21 | – | 200 (≈ 440 µM) | – | – | MIC [3]: inactive; MIC [4]: inactive; MIC [5]: inactive
4 | CCn1cc(C(=O)N/N=C2\C(=O)N(C)c3ccc(Br)cc32)c(=O)c2ccc(C)nc21 | inactive | – | – | – | –
5 | CCCN1C(=O)/C(=N\NC(=O)c2cn(CC)c3nc(C)ccc3c2=O)c2ccccc21 | inactive | – | – | – | –
6 | CCCN1C(=O)/C(=N\NC(=O)c2cn(CC)c3nc(C)ccc3c2=O)c2cc(Br)ccc21 | inactive | – | – | – | –
7 | C=CCN1C(=O)/C(=N\NC(=O)c2cn(CC)c3nc(C)ccc3c2=O)c2cc(Br)ccc21 | inactive | – | – | – | –
8 | CCn1cc(C(=O)N/N=C2\C(=O)N(Cc3ccccc3)c3ccc(Br)cc32)c(=O)c2ccc(C)nc21 | – | 50 (≈ 91.8 µM) | 50 (≈ 91.8 µM) | 50 (≈ 91.8 µM) | MIC [7]: 50 µg/mL (≈ 91.8 µM)
9 | CCn1cc(C(=O)N/N=C2\C(=O)N(C)c3ccccc32)c(=O)c2ccc(C)nc21 | – | 200 (≈ 514 µM) | 200 (≈ 514 µM) | – | MIC [4]: inactive; MIC [5]: inactive
10 | CCn1cc(C(=O)N/N=C2\C(=O)Nc3ccccc32)c(=O)c2ccc(C)nc21 | – | 100 (≈ 266 µM) | – | – | MIC [3]: inactive; MIC [4]: inactive; MIC [5]: inactive
11 | CCN(CC)CN1C(=O)/C(=N\NC(=O)c2cn(CC)c3nc(C)ccc3c2=O)c2ccccc21 | inactive | – | – | – | –
12 | CCN(CC)CN1C(=O)/C(=N\NC(=O)c2cn(CC)c3nc(C)ccc3c2=O)c2cc(Br)ccc21 | inactive | – | – | – | –
13 | CCn1cc(C(=O)N/N=C2\C(=O)N(Cc3ccccc3)c3ccccc32)c(=O)c2ccc(C)nc21 | – | 0.625 (≈ 1.34 µM) | 0.625 (≈ 1.34 µM) | 0.625 (≈ 1.34 µM) | MIC [7]: 0.625 µg/mL (≈ 1.34 µM); Ratio [9]: 20; Ratio [10]: 20; Ratio [11]: 20; Ratio [12]: 20
14 | CCN1C(=O)/C(=N\NC(=O)c2cn(CC)c3nc(C)ccc3c2=O)c2cc(Br)ccc21 | – | 100 (≈ 207 µM) | 100 (≈ 207 µM) | 100 (≈ 207 µM) | MIC [5]: inactive
15 | NNC(=O)c1ccncc1 [ISONIAZID] | – | 12.5 (≈ 91.1 µM) | 12.5 (≈ 91.1 µM) | 12.5 (≈ 91.1 µM) | MIC [7]: 12.5 µg/mL (≈ 91.1 µM)
16 | CCN1C(=O)/C(=N\NC(=O)c2cn(CC)c3nc(C)ccc3c2=O)c2ccccc21 | – | 200 (≈ 496 µM) | 200 (≈ 496 µM) | 200 (≈ 496 µM) | MIC [7]: 200 µg/mL (≈ 496 µM)
